Results reported in ChEMBL document CHEMBL1955770, “Inhibition of S/G2 phase CDK4 reduces mitotic fidelity” (J Biol Chem, 2006).

Experiments:
[1] = biological target: Cyclin-G-associated kinase (Homo sapiens) (UniProt O14976); experiment: Inhibition of GAK at 1 uM
[2] = biological target: Ribosomal protein S6 kinase alpha-5 (Homo sapiens) (UniProt O75582); experiment: Inhibition of RPS6KA5 Kin.Dom.1 at 1 uM
[3] = biological target: Cyclin-dependent kinase 16 (Homo sapiens) (UniProt Q00536); experiment: Inhibition of PCTK1 at 1 uM
[4] = biological target: Serine/threonine-protein kinase STK11 (Homo sapiens) (UniProt Q15831); experiment: Inhibition of STK11 at 1 uM
[5] = biological target: Receptor-type tyrosine-protein kinase FLT3 (Homo sapiens) (UniProt P36888); experiment: Inhibition of FLT3 at 1 uM
[6] = biological target: Myosin light chain kinase 2, skeletal/cardiac muscle (Homo sapiens) (UniProt Q9H1R3); experiment: Inhibition of MYLK2 at 1 uM
[7] = test system: Serine/threonine-protein kinase B-raf (Homo sapiens), P15056 [V600E]; experiment: Inhibition of BRAF(V600E) at 1 uM
Outline: (§1)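 Competition binding screen across a kinase panel with compound at 1 μM. Read-out is % competition. Kinases not hit at this concentration were scored '<50'. No Kd was determined for hits.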

[8] = biological target: Casein kinase I isoform gamma-2 (Homo sapiens) (UniProt P78368); experiment: Inhibition of CSNK1G2 at 1 uM
[9] = biological target: Calcium/calmodulin-dependent protein kinase type II subunit alpha (Homo sapiens) (UniProt Q9UQM7); experiment: Inhibition of CAMK2A at 1 uM; outline: as §1
Calcium/calmodulin-dependent protein kinase type II subunit alpha (Homo sapiens), sequence (Q9UQM7 whole entry): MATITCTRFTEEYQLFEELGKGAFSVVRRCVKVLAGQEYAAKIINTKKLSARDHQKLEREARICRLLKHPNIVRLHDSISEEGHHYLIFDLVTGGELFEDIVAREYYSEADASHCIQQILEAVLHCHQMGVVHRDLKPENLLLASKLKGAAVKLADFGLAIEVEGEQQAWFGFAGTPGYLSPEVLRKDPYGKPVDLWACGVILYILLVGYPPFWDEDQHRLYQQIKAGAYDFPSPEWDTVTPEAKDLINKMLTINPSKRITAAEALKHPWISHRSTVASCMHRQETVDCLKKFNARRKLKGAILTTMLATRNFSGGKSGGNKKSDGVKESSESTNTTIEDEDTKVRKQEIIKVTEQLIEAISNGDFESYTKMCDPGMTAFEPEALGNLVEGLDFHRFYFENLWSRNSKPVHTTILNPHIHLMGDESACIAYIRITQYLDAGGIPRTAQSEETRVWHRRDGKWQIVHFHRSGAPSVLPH

[10] = biological target: Focal adhesion kinase 1 (Homo sapiens) (UniProt Q05397); experiment: Inhibition of PTK2 at 1 uM
Focal adhesion kinase 1 (Homo sapiens), sequence (Q05397 2-1052 limits assumed): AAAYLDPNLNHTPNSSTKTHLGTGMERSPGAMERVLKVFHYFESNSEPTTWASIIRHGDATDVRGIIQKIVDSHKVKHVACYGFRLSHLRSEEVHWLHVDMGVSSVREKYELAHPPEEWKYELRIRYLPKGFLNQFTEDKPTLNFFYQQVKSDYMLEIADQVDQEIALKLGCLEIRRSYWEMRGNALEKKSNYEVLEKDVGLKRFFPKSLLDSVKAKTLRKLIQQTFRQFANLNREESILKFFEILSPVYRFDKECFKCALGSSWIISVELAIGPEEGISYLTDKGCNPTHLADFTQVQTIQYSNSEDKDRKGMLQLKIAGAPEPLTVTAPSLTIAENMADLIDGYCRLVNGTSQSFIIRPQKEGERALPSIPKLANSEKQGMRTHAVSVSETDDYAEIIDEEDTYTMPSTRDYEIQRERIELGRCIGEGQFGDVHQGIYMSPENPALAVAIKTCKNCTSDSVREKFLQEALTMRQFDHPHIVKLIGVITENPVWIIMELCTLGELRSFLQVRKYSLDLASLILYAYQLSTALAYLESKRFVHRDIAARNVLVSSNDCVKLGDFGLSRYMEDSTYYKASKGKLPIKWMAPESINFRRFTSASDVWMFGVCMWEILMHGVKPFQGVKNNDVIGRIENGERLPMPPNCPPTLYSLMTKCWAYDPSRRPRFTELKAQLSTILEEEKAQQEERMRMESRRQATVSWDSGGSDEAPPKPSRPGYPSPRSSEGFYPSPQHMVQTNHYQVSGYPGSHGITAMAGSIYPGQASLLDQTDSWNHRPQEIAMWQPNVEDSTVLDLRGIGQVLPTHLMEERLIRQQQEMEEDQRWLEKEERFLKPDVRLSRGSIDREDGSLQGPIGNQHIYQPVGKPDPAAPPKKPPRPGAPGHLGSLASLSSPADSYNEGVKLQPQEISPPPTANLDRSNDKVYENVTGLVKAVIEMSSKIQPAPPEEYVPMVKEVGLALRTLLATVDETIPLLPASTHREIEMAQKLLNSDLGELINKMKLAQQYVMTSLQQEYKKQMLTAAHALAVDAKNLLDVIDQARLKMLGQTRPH

[11] = biological target: Serine/threonine-protein kinase PLK4 (Homo sapiens) (UniProt O00444); experiment: Inhibition of PLK4 at 1 uM
[12] = biological target: Tyrosine-protein kinase Yes (Homo sapiens) (UniProt P07947); experiment: Inhibition of YES at 1 uM
[13] = biological target: Tyrosine-protein kinase ABL1 (Homo sapiens) (UniProt P00519); experiment: Inhibition of ABL1 at 1 uM
Tyrosine-protein kinase ABL1 (Homo sapiens), sequence (P00519 whole entry): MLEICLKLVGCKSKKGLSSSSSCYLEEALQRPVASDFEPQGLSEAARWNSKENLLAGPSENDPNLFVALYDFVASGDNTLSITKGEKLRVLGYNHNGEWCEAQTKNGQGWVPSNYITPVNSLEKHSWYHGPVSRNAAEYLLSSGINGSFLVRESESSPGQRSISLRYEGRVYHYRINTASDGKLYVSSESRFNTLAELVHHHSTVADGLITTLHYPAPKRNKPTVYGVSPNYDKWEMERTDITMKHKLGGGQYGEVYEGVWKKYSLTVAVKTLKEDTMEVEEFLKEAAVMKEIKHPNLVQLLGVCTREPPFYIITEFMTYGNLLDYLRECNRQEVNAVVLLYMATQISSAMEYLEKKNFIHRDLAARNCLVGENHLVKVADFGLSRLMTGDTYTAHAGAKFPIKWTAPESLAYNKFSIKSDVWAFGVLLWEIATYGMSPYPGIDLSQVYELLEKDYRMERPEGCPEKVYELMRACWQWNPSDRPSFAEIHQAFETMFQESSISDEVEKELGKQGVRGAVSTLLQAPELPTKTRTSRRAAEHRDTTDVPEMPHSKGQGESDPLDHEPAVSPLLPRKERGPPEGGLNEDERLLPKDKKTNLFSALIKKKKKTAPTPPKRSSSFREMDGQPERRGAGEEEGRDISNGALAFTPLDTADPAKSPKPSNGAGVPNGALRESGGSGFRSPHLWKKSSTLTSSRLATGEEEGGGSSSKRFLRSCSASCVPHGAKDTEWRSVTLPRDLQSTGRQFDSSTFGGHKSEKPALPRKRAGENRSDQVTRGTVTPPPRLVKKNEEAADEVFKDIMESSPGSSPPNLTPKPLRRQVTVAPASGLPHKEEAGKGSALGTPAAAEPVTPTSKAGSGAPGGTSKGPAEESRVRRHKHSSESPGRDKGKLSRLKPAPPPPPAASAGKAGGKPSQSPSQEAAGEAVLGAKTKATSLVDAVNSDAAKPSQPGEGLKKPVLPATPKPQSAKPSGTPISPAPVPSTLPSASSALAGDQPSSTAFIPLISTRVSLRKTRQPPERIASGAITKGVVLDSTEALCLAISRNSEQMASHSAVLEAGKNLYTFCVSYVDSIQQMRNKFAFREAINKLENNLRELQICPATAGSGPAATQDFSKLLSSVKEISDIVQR

[14] = biological target: cAMP-dependent protein kinase catalytic subunit alpha (Homo sapiens) (UniProt P17612); experiment: Inhibition of PKA catalytic subunit alpha at 1 uM
[15] = biological target: Ephrin type-A receptor 2 (Homo sapiens) (UniProt P29317); experiment: Inhibition of EPHA2 at 1 uM
Ephrin type-A receptor 2 (Homo sapiens), sequence (P29317 whole entry): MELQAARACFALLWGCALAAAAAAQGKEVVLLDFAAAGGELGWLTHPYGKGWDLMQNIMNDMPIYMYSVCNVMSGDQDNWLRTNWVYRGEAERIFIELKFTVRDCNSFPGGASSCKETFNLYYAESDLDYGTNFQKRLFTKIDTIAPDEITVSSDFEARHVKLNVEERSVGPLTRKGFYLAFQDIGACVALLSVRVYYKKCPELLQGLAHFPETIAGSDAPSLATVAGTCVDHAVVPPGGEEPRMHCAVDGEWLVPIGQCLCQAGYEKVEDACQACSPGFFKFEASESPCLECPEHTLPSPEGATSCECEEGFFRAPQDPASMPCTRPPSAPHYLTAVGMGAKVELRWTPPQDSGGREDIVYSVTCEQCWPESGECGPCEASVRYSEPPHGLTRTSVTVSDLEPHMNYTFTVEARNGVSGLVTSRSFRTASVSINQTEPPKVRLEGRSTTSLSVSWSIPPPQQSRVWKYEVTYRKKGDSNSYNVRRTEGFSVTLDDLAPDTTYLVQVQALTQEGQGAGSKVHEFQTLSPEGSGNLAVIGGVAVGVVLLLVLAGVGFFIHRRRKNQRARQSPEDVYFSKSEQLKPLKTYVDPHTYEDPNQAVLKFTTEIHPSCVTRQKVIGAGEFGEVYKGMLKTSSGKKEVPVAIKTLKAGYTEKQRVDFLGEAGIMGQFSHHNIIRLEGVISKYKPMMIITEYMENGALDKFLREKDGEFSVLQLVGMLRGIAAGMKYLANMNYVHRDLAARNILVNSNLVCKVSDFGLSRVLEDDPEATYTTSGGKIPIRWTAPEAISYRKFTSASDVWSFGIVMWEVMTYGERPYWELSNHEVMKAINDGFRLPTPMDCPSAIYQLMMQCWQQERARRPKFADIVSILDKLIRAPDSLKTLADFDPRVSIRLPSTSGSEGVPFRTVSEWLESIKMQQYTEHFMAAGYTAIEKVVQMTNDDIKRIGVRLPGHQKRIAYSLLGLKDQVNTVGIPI

[16] = biological target: Serine/threonine-protein kinase 3 (Homo sapiens) (UniProt Q13188); experiment: Inhibition of STK3 at 1 uM
[17] = biological target: Dual specificity protein kinase CLK1 (Homo sapiens) (UniProt P49759); experiment: Inhibition of CLK1 at 1 uM
[18] = biological target: Tyrosine-protein kinase HCK (Homo sapiens) (UniProt P08631); experiment: Inhibition of HCK at 1 uM
[19] = biological target: STE20-like serine/threonine-protein kinase (Homo sapiens) (UniProt Q9H2G2); experiment: Inhibition of SLK at 1 uM
[20] = biological target: Casein kinase I isoform gamma-1 (Homo sapiens) (UniProt Q9HCP0); experiment: Inhibition of CSNK1G1 at 1 uM
[21] = biological target: Receptor tyrosine-protein kinase erbB-4 (Homo sapiens) (UniProt Q15303); experiment: Inhibition of ERBB4 at 1 uM
[22] = biological target: Aurora kinase C (Homo sapiens) (UniProt Q9UQB9); experiment: Inhibition of AURKC at 1 uM; outline: as §1
Aurora kinase C (Homo sapiens), sequence (Q9UQB9 whole entry): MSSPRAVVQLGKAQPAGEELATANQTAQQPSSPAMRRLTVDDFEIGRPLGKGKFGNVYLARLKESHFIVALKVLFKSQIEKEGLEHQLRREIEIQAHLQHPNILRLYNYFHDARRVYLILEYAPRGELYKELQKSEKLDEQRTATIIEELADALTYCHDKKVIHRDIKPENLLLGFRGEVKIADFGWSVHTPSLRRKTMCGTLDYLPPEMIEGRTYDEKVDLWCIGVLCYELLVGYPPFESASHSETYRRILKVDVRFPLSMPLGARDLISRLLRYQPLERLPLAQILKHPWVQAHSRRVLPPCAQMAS

[23] = biological target: Mitogen-activated protein kinase 8 (Homo sapiens) (UniProt P45983); experiment: Inhibition of JNK1 at 1 uM
Mitogen-activated protein kinase 8 (Homo sapiens), sequence (P45983 whole entry): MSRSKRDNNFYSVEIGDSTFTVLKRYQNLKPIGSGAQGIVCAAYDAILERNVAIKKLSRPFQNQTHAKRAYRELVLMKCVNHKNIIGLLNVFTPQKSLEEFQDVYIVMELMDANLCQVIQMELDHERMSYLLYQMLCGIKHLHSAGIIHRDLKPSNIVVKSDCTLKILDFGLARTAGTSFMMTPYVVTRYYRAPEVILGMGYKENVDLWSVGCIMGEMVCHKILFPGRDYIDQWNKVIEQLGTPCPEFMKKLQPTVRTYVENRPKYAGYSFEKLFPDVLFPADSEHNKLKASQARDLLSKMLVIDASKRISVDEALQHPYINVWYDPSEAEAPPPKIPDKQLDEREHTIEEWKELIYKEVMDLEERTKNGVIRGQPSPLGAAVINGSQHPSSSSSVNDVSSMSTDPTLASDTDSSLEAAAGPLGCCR

[24] = biological target: Proto-oncogene tyrosine-protein kinase Src (Homo sapiens, UniProt P12931); experiment: Inhibition of SRC at 1 uM
[25] = biological target: Mitogen-activated protein kinase 12 (Homo sapiens) (UniProt P53778); experiment: Inhibition of p38-gamma at 1 uM
[26] = biological target: Tyrosine-protein kinase Blk (Homo sapiens) (UniProt P51451); experiment: Inhibition of BLK at 1 uM; outline: as §1
[27] = biological target: 3-phosphoinositide-dependent protein kinase 1 (Homo sapiens) (UniProt O15530); experiment: Inhibition of PDPK1 at 1 uM
[28] = biological target: Dual specificity protein kinase CLK4 (Homo sapiens) (UniProt Q9HAZ1); experiment: Inhibition of CLK4 at 1 uM
[29] = biological target: Activated CDC42 kinase 1 (Homo sapiens) (UniProt Q07912); experiment: Inhibition of ACK1 at 1 uM; outline: as §1
[30] = biological target: Tyrosine-protein kinase JAK1 (Homo sapiens) (UniProt P23458); experiment: Inhibition of JAK1(Kin.Dom.1) at 1 uM
[31] = biological target: Mitogen-activated protein kinase kinase kinase 4 (Homo sapiens) (UniProt Q9Y6R4); experiment: Inhibition of MAP3K4 at 1 uM
[32] = biological target: Receptor-interacting serine/threonine-protein kinase 2 (Homo sapiens) (UniProt O43353); experiment: Inhibition of RIPK2 at 1 uM
[33] = biological target: Tyrosine-protein kinase Fgr (Homo sapiens) (UniProt P09769); experiment: Inhibition of FGR at 1 uM
[34] = biological target: Tyrosine-protein kinase CSK (Homo sapiens) (UniProt P41240); experiment: Inhibition of CSK at 1 uM
[35] = biological target: Serine/threonine-protein kinase 36 (Homo sapiens) (UniProt Q9NRP7); experiment: Inhibition of STK36 at 1 uM
[36] = biological target: Cyclin-dependent kinase 5 (Homo sapiens) (UniProt Q00535); experiment: Inhibition of CDK5 at 1 uM
[37] = biological target: Tyrosine-protein kinase Fes/Fps (Homo sapiens) (UniProt P07332); experiment: Inhibition of FES at 1 uM
[38] = biological target: Mitogen-activated protein kinase 9 (Homo sapiens) (UniProt P45984); experiment: Inhibition of JNK2 at 1 uM
[39] = biological target: Serine/threonine-protein kinase ULK3 (Mus musculus) (UniProt Q3U3Q1); experiment: Inhibition of mouse ULK3 at 1 uM
[40] = biological target: Serine/threonine-protein kinase PAK 3 (Homo sapiens) (UniProt O75914); experiment: Inhibition of PAK3 at 1 uM
[41] = biological target: Tyrosine-protein kinase BTK (Homo sapiens) (UniProt Q06187); experiment: Inhibition of BTK at 1 uM; outline: as §1
[42] = biological target: Calcium/calmodulin-dependent protein kinase type II subunit delta (Homo sapiens) (UniProt Q13557); experiment: Inhibition of CAMK2D at 1 uM; outline: as §1
[43] = biological target: Mitogen-activated protein kinase kinase kinase kinase 5 (Homo sapiens) (UniProt Q9Y4K4); experiment: Inhibition of MAP4K5 at 1 uM
[44] = biological target: Tyrosine-protein kinase ABL2 (Homo sapiens) (UniProt P42684); experiment: Inhibition of ABL2 at 1 uM; outline: as §1
[45] = biological target: Mitogen-activated protein kinase 11 (Homo sapiens) (UniProt Q15759); experiment: Inhibition of p38-beta at 1 uM
[46] = biological target: Tyrosine-protein kinase ITK/TSK (Homo sapiens) (UniProt Q08881); experiment: Inhibition of ITK at 1 uM
[47] = biological target: Serine/threonine-protein kinase 4 (Homo sapiens) (UniProt Q13043); experiment: Inhibition of STK4 at 1 uM
Serine/threonine-protein kinase 4 (Homo sapiens), sequence (Q13043 whole entry): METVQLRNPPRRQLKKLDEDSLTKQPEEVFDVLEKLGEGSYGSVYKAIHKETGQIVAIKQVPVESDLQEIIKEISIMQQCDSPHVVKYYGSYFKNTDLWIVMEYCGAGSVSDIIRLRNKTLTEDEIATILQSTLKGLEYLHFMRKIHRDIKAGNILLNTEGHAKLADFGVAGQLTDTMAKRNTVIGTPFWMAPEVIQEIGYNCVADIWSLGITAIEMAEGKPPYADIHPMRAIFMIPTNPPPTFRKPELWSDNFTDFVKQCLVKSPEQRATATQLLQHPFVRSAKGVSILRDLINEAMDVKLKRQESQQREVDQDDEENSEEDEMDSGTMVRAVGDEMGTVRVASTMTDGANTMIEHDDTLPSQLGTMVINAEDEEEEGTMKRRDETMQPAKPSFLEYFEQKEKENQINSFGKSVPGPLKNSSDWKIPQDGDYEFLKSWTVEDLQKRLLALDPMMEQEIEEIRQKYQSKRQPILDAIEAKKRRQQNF

inhibition [1]: 100% | inhibition [2]: < 50% | inhibition [3]: 99% | inhibition [4]: < 50% | inhibition [5]: < 50% | inhibition [6]: < 50% | inhibition [7]: < 50% | inhibition [8]: 99% | inhibition [9]: < 50% | inhibition [10]: < 50% | inhibition [11]: < 50% | inhibition [12]: < 50% | inhibition [13]: < 50% | inhibition [14]: < 50% | inhibition [15]: < 50% | inhibition [16]: < 50% | inhibition [17]: 100% | inhibition [18]: < 50% | inhibition [19]: 99% | inhibition [20]: 98% | inhibition [21]: < 50% | inhibition [22]: < 50% | inhibition [23]: < 50% | inhibition [24]: < 50% | inhibition [25]: < 50% | inhibition [26]: < 50% | inhibition [27]: < 50% | inhibition [28]: 97% | inhibition [29]: < 50% | inhibition [30]: 94% | inhibition [31]: < 50% | inhibition [32]: < 50% | inhibition [33]: < 50% | inhibition [34]: < 50% | inhibition [35]: 86% | inhibition [36]: < 50% | inhibition [37]: < 50% | inhibition [38]: < 50% | inhibition [39]: < 50% | inhibition [40]: < 50% | inhibition [41]: < 50% | inhibition [42]: < 50% | inhibition [43]: < 50% | inhibition [44]: < 50% | inhibition [45]: < 50% | inhibition [46]: < 50% | inhibition [47]: < 50%
Structure (SMILES): CN1CCN(c2ccc(Nc3nc(N)c(C(=O)c4ccc5c(c4)OCCO5)s3)cc2)CC1
